Laboratory results: paper PMC8829933 (ACS Omega, 2022)

How the values were obtained:
HIV-1 IN (WT) = HIV-1 IN (WT) (Human immunodeficiency virus type 1 group M subtype B, UniProt P12497); assay: HTRF-based integration assay of IN catalytic activity; type: biochemical
Summary of the method: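 Full-length HIV-1 IN and LEDGF/p75 cofactor (6xHis- and Flag-tagged, expressed in E. coli BL21(DE3)) catalyse integration of donor viral DNA, 5′-Cy5-labelled, into acceptor target DNA, 5′-biotinylated and bound by streptavidin-europium. The integration product is read as time-resolved FRET between the two fluorophores, with test compound present.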

HIV-1 IN G140S/Q148H = HIV-1 IN G140S/Q148H (Human immunodeficiency virus type 1 group M subtype B, UniProt P12497, G1287S/Q1295H); assay: HTRF-based integration assay against drug-resistant IN; type: biochemical
HIV-1 IN A128T = HIV-1 IN A128T (Human immunodeficiency virus type 1 group M subtype B, UniProt P12497, A1275T); assay: as above; type: biochemical
HIV-1 IN H171T = HIV-1 IN H171T (Human immunodeficiency virus type 1 group M subtype B, UniProt P12497, H1318T); assay: as above; type: biochemical
HIV-1 = details: reported in the literature; ref [30],[41],[58],[60]−[69]; cited from earlier work

| SMILES | IC50 (HIV-1 IN (WT); IC50, inhibitory activity against IN, Table 2, WT IN) | fold higher potency than compound 12 (HIV-1 IN (WT); IN catalytic activity in vitro, relative to 12) | IC50 (HIV-1 IN G140S/Q148H) | IC50 (HIV-1 IN A128T) | IC50 (HIV-1 IN H171T) | selectivity against HIV-1 (therapeutic index) (HIV-1) |
| --- | --- | --- | --- | --- | --- | --- |
| CC(C)(C)OC(=O)N1CCC(C(=O)N[C@@H](Cc2ccc3ccccc3c2)C(=O)O)(c2ccccc2)CC1 [Compound 14e] | 90.4 ± 4.72 µM | fourfold | 103 ± 3.12 µM | 86.8 ± 2.98 µM | 114 ± 9.79 µM | – |
| Cc1nc2c(c(C)c(C)n2Cc2cnn(C)c2)c(-c2ccc(Cl)cc2)c1[C@H](OC(C)(C)C)C(=O)O [STP0404] | – | – | – | – | – | > 24,000 |
